Experimental findings from ChEMBL document CHEMBL1136700, “Identification of a broad-spectrum azasordarin with improved pharmacokinetic properties” (Bioorg Med Chem Lett, 2003) are described below.

What all share (format): functional
One assay relates to Nakaseomyces glabratus. Briefly: Minimum inhibitory concentration (MIC) to Candida glabrata after 48 hours. Particulars: Nakaseomyces glabratus, 48 h; read-out: MIC. The essentials: (§1)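 Antifungal susceptibility read visually; MIC taken as lowest drug concentration giving 90–100% inhibition of visible growth relative to drug-free controls, read over 48 h, or after 24 h where footnoted. Organisms: C. parapsilosis, C. albicans, Cryptococcus neoformans, C. glabrata, Aspergillus fumigatus, Aspergillus flavus.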

A further assay has as its system Aspergillus fumigatus. Briefly: Minimum inhibitory concentration (MIC) to Aspergillus fumigatus after 48 hr. Particulars: Aspergillus fumigatus, 48 h; read-out: MIC. The essentials:
as §1

For a further assay, the system named is Cryptococcus neoformans. In words: Minimum inhibitory concentration against Cryptococcus neoformans after 48 hours. In a few lines:
as §1

In the next assay the test system is Candida albicans. In words: Minimum inhibitory concentration (MIC) to Candida albicans after 48 hr. In a few lines:
as §1

Another assay relates to Aspergillus flavus. Briefly: Minimum inhibitory concentration (MIC) against Aspergillus flavus after 24 hours. Particulars: Aspergillus flavus, 24 h; read-out: MIC. The essentials:
as §1

In another assay the test system is Candida parapsilosis. Briefly: Minimum inhibitory concentration (MIC) to Candida parapsilosis after 48 hr. The following applies: Lodderomyces parapsilosis, 48 h; read-out: MIC. In a few lines: as §1

Converted amounts (≈) assume the structure as drawn.

A word on the MIC: it is the lowest concentration that inhibits growth of the organism. Consider `CC(C)C1=CC2CC3(C=O)[C@@H]4CC[C@@H](C)[C@H]4CC2(CO[C@H]2CN(C4C=CCCC4)[C@H](C)CO2)[C@]13C(=O)O` (some centres not stated), for which the MIC was 8 mg/L (≈ 15.6 µM) in the assay on Nakaseomyces glabratus; over 128 mg/L with Aspergillus fumigatus; over 128 mg/L against Cryptococcus neoformans; 2 mg/L (≈ 3.91 µM) with Candida albicans; over 128 mg/L in the assay on Aspergillus flavus; over 128 mg/L in the assay on Candida parapsilosis.

Take `C=CCN1C[C@H](OCC23C[C@@H]4[C@H](C)CC[C@H]4C4(C=O)CC2C=C(C(C)C)[C@@]34C(=O)O)OC[C@H]1C`: the MIC in the assay on Nakaseomyces glabratus is 0.25 mg/L (≈ 0.53 µM); in the assay with Aspergillus fumigatus it was over 128 mg/L; against Cryptococcus neoformans, 128 mg/L (≈ 271 µM); in the assay on Candida albicans, 0.125 mg/L (≈ 0.265 µM); in the assay with Aspergillus flavus, over 128 mg/L; in the assay on Candida parapsilosis, 64 mg/L (≈ 136 µM).

With `CC(C)CN1C[C@H](OCC23C[C@@H]4[C@H](C)CC[C@H]4C4(C=O)CC2C=C(C(C)C)[C@@]34C(=O)O)OC[C@H]1C`, the MIC in the assay on Nakaseomyces glabratus was 1 mg/L (≈ 2.05 µM); in the assay with Aspergillus fumigatus it was over 128 mg/L; against Cryptococcus neoformans, 32 mg/L (≈ 65.6 µM); with Candida albicans, under 0.06 mg/L; with Aspergillus flavus, over 128 mg/L; with Candida parapsilosis it was over 128 mg/L.

As to `CC(C)C1=CC2CC3(C=O)[C@@H]4CC[C@@H](C)[C@H]4CC2(CO[C@H]2CN(CC=C(F)F)[C@H](C)CO2)[C@]13C(=O)O`, the MIC was 1 mg/L (≈ 1.97 µM) in the assay on Nakaseomyces glabratus; over 128 mg/L in the assay with Aspergillus fumigatus; 64 mg/L (≈ 126 µM) in the assay on Cryptococcus neoformans; 0.125 mg/L (≈ 0.246 µM) against Candida albicans; over 128 mg/L in the assay with Aspergillus flavus; 64 mg/L (≈ 126 µM) in the assay on Candida parapsilosis.

Consider `C=C(Cl)CN1C[C@H](OCC23C[C@@H]4[C@H](C)CC[C@H]4C4(C=O)CC2C=C(C(C)C)[C@@]34C(=O)O)OC[C@H]1C(F)(F)F`, for which the MIC in the assay with Nakaseomyces glabratus is 1 mg/L (≈ 1.79 µM); with Aspergillus fumigatus, over 128 mg/L; against Cryptococcus neoformans, over 128 mg/L; with Candida albicans it was under 0.06 mg/L; in the assay on Aspergillus flavus, over 128 mg/L; with Candida parapsilosis, over 128 mg/L.

On to `CC(C)C1=CC2CC3(C=O)[C@@H]4CC[C@@H](C)[C@H]4CC2(CO[C@H]2CN[C@H](C)CO2)[C@]13C(=O)O`, for which the MIC in the assay on Nakaseomyces glabratus was 64 mg/L (≈ 148 µM); with Aspergillus fumigatus, over 128 mg/L; in the assay on Cryptococcus neoformans, over 128 mg/L; in the assay on Candida albicans it was 8 mg/L (≈ 18.5 µM); in the assay on Aspergillus flavus, over 128 mg/L; in the assay on Candida parapsilosis, over 128 mg/L.

On to `C=C(Cl)CON1C[C@H](OCC23C[C@@H]4[C@H](C)CC[C@H]4C4(C=O)CC2C=C(C(C)C)[C@@]34C(=O)O)OC[C@H]1C`, for which the MIC in the assay with Nakaseomyces glabratus was 2 mg/L (≈ 3.83 µM); with Aspergillus fumigatus it was over 128 mg/L; against Cryptococcus neoformans it was 1 mg/L (≈ 1.92 µM); against Candida albicans, 0.125 mg/L (≈ 0.239 µM); in the assay with Aspergillus flavus, over 128 mg/L; in the assay on Candida parapsilosis, over 128 mg/L.

Turning to `CC(C)C1=CC2CC3(C=O)[C@@H]4CC[C@@H](C)[C@H]4CC2(CO[C@H]2CN(S(=O)(=O)C4CC4)[C@H](C)CO2)[C@]13C(=O)O`, the MIC is 128 mg/L (≈ 239 µM) in the assay on Nakaseomyces glabratus; over 128 mg/L with Aspergillus fumigatus; over 128 mg/L against Cryptococcus neoformans; 32 mg/L (≈ 59.7 µM) against Candida albicans; over 128 mg/L in the assay with Aspergillus flavus; over 128 mg/L in the assay with Candida parapsilosis.

With `C=C(Cl)CN1C[C@H](OCC23C[C@@H]4[C@H](C)CC[C@H]4C4(C=O)CC2C=C(C(C)C)[C@@]34C(=O)O)O[C@H](C)[C@H]1C`, the MIC in the assay on Nakaseomyces glabratus was 0.25 mg/L (≈ 0.481 µM); with Aspergillus fumigatus, 64 mg/L (≈ 123 µM); against Cryptococcus neoformans, 0.5 mg/L (≈ 0.961 µM); with Candida albicans, under 0.06 mg/L; in the assay on Aspergillus flavus, 1 mg/L (≈ 1.92 µM); with Candida parapsilosis, 8 mg/L (≈ 15.4 µM).

For `CC(C)C1=CC2CC3(C=O)[C@@H]4CC[C@@H](C)[C@H]4CC2(CO[C@H]2CN(C/C=C\Br)[C@H](C)CO2)[C@]13C(=O)O`, the MIC in the assay with Nakaseomyces glabratus is 1 mg/L (≈ 1.82 µM); in the assay on Aspergillus fumigatus, over 128 mg/L; with Cryptococcus neoformans it was over 128 mg/L; with Candida albicans it was under 0.06 mg/L; in the assay on Aspergillus flavus, over 128 mg/L; in the assay with Candida parapsilosis, over 128 mg/L.

On to `CC(C)C1=CC2CC3(C=O)[C@@H]4CC[C@@H](C)[C@H]4CC2(CO[C@H]2CN(C/C=C\Cl)[C@H](C)CO2)[C@]13C(=O)O`, for which the MIC in the assay with Nakaseomyces glabratus was 1 mg/L (≈ 1.98 µM); in the assay with Aspergillus fumigatus, over 128 mg/L; in the assay on Cryptococcus neoformans it was 128 mg/L (≈ 253 µM); in the assay with Candida albicans, 0.125 mg/L (≈ 0.247 µM); with Aspergillus flavus it was over 128 mg/L; in the assay on Candida parapsilosis it was over 128 mg/L.

Turning to `C=C(Cl)CN1C[C@H](OCC23C[C@@H]4[C@H](C)CC[C@H]4C4(C=O)CC2C=C(C(C)C)[C@@]34C(=O)O)OC[C@H]1CO`, the MIC is 1 mg/L (≈ 1.92 µM) with Nakaseomyces glabratus; over 128 mg/L in the assay on Aspergillus fumigatus; 2 mg/L (≈ 3.83 µM) against Cryptococcus neoformans; 0.5 mg/L (≈ 0.958 µM) against Candida albicans; over 128 mg/L in the assay with Aspergillus flavus; 128 mg/L (≈ 245 µM) in the assay with Candida parapsilosis.
